Sampled rows, rich in hits. Any-hit rate of the full collection: about 6.4%.
Jurkat tox 60K – cytotoxicity toward Jurkat T cells, primary screen, cytotoxicity control, cell-based, Jurkat E6.1, 60K MLSMR library | Jurkat E6.1 viability, ATP luminescence, 48 h | inhibition, % at 4 µM | 56,000 compounds, 1.2% hits | AID 463, 2006;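 active = inhibition above the mean inhibition of all tested compounds plus 3 SD, cut at about 28% in these data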
Fibroblast inh – antiproliferative effect on LL 47 fibroblasts – human, LL 47 cells, CellTiter-Glo luminescence, primary screen; 85,000 compounds, 1.1% hits; viability, % at 10 µM; LL 47 human lung fibroblast viability, ATP luminescence; hits give low values;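 active = viability at or below 50% in the single dose screen; inactive = viability above 50%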;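 also: compound exposure lasted 72 h before the ATP readout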
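Test system: LL 47 human lung fibroblasts / Incubation: 72 h compound exposure at 37 °C after overnight plating / Technique: luminescent ATP detection, CellTiter-Glo / Compound dosing: 0.1% DMSO in all compound wells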
Ecoli tolC – growth inhibitors of E. coli tolC mutant, primary screen, strain BW25113 ΔtolC::kan, 384-well. OD615. growth inhibition, % at 10 µM (by protocol). 65,000 compounds, 2.2% hits. AID 573, 2007;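 active = growth inhibition at or above a cutoff equal to the mean over every tested compound plus 3 SD, cut at about 60% in these data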;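 also: growth measured after 20 h incubation at 37 °C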
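Doses: one dose of 10 µM final / Material: E. coli BW25113 ΔtolC::kan, tolC deletion mutant strain / Buffer or medium: LB with kanamycin 50 µg/mL / Evaluation: percent growth inhibition / Detection: optical density read at 615 nm / Incubation: 37 °C, 20 h exposure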
E coli WT exp – growth inhibitors of wild-type E. coli, primary screen, strain BW25113, expanded library, OD600; OD600 absorbance; growth inhibition, % at 100 µM; 98,000 compounds, 0.15% hits;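 active = growth inhibition above about 50% at one test dose, limit read from the data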;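 also: growth measured after 20 h incubation at 37 °C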
H69AR inhibit – proliferation blockers of H69AR lung cancer cells, primary screen, cell-based, human, 86K library; H69AR lung tumor viability, ATP luminescence, 72 h; hits give low values; viability, % at 10 µM; 85,000 compounds, 6% hits; AID 598, 2007;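 active = viability at or below 40%; inactive = viability above 40%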;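 also: multidrug resistant small cell line overexpressing MRP-1 efflux transporter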
HUVEC prolif 384 – inhibitors of HUVEC proliferation, primary screen, cell-based, 384-well | CellTiter-Glo luminescence, 72 h; hits give low values | viability, % at 10 µM (by protocol) | 86,000 compounds, 1.1% hits;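 active = viability at or below 30%; inactive = viability above 30%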
A number is an active result; n = inactive; x = no result given.

SMILES	Jurkat tox 60K	Fibroblast inh	Ecoli tolC	E coli WT exp	H69AR inhibit	HUVEC prolif 384
Cn1c(=O)c2ncn(CC(=O)Nc3ccc4oc(-c5cccc6ccccc56)nc4c3)c2n(C)c1=O	n	n	n	x	n	27.3
C=CCn1c(SCC(=O)OCC)nc2cc(C(=O)NCc3ccco3)ccc2c1=O	x	n	x	n	n	n
O=C(Nc1nccs1)c1cc2c(s1)CCCCC2	x	n	x	n	n	n
Cc1ccc(Sc2oc(/C=N/n3cnnc3)cc2Br)cc1	n	n	n	n	23.2	n
CCCC(c1nnnn1C(C)(C)CC)N(Cc1ccco1)Cc1cc2ccc(OC)cc2[nH]c1=O (centres undefined)	n	n	n	n	n	n
CC(=O)c1cc(F)c(N2CCCC2)cc1C	n	n	n	n	n	n
COc1ccc(CCNC(=O)c2cc(-c3cc(C)c(C)cc3O)n[nH]2)cc1OC	n	n	n	n	29	n
Cn1c(C(=O)NC2CCCCC2)cc2c(=O)n(C)c3ccccc3c21	n	n	n	n	11	n
O=C(Nc1cccnc1)c1ccc(Oc2ccccc2)cc1	n	11.0	n	n	n	n
CC(Oc1ccc(Cl)cc1Cl)C(=O)NCCCN1CCOCC1 (centres undefined)	n	n	n	n	n	n
COc1ccccc1-c1c(C)nn2c(N3CCC(C(N)=O)CC3)cc(C)nc12	x	n	x	n	n	n
CC1CCC(NC(=O)c2cc3c(=O)n(C)c4ccccc4c3n2C)CC1 (centres undefined)	n	n	n	n	29	n
CCOc1cc2[nH]c(=S)n(CCCN3CCN(C)CC3)c(=O)c2cc1OCC	x	n	n	x	n	n
CC(=O)c1cc2c(cc1NS(=O)(=O)c1ccccc1)OCO2	x	n	x	n	n	n
Oc1cc2ccccc2cc1-c1n[nH]c(=S)o1	n	n	n	n	n	n
O=C(NCc1ccccc1)C(c1cccnc1)N(Cc1ccco1)C(=O)c1ccccn1 (centres undefined)	n	n	n	n	n	n
COCCCn1c(SCC(=O)Nc2ccc(C(=O)OC)cc2)nc2ccccc2c1=O	n	n	n	n	n	n
Cc1ccc2nsnc2c1S(=O)(=O)N(Cc1cc2cccc(C)c2[nH]c1=O)CC1CCCO1 (centres undefined)	n	n	n	n	10	n
CN1C(=O)C2(OCC(COc3ccc(Cl)cc3)O2)c2ccccc21 (centres undefined)	n	n	71	n	n	n
COC(=O)c1sccc1NC(=O)c1cc2c(s1)CCCC2	n	n	61	n	n	n
Cn1c(=O)c2c(SCc3cccc(C(F)(F)F)c3)nc(-c3ccco3)nc2n(C)c1=O	n	47.8	n	n	n	20.2
O=C(C1CCN(S(=O)(=O)N2CCOCC2)CC1)N1CCN(Cc2ccc3c(c2)OCO3)CC1	n	n	n	n	n	n
c1ccc2c(c1)oc1c(NCCN3CCOCC3)ncnc12	n	n	n	n	n	n
Cc1cc(NC(=O)CS(=O)(=O)c2cn(Cc3ccccc3Cl)c3ccccc23)no1	x	n	n	n	n	n
COC(=O)c1cn(NC(=O)c2cc(OC)cc(OC)c2)c(=O)c2ccccc12	x	n	x	n	n	n
SMILES	Jurkat tox 60K	Fibroblast inh	Ecoli tolC	E coli WT exp	H69AR inhibit	HUVEC prolif 384
CCCN1C(=O)c2ccccc2NC1c1ccc(OC)cc1OC (centres undefined)	n	n	n	n	n	n
C=C(C)COc1ccc(-c2[nH]ncc2Oc2cccc(OC)c2)c(O)c1	n	n	100	n	1.3	5.2
NS(=O)(=O)c1ccc(CCNC(=O)NC2(C(F)(F)F)Oc3ccccc3O2)cc1	x	n	n	n	20	n
COC(=O)c1cccc(-n2nnnc2SCC(=O)Nc2nc3c(s2)CCCC3)c1	n	n	83.9	n	n	n
c1ccc2c(c1)CCN(c1ncnc3c1[nH]c1ccccc13)C2	x	x	n	n	x	x
CCOC(=O)c1c(-c2cccs2)csc1NC(=O)CN1CC(C)OC(C)C1 (centres undefined)	n	n	68	n	n	n
CCC1CCCCN1S(=O)(=O)c1ccc2c(c1)CCN2C(=O)C1CCC1 (centres undefined)	n	n	83.9	n	n	n
COc1ccc(OC)c(C2CC(=O)c3c([nH]c(C(=O)OCC4CCCO4)c3C)C2)c1 (centres undefined)	n	x	n	n	x	x
Cc1ccc(-c2nnn(Cc3nc4ccccc4s3)n2)cc1	n	n	n	n	n	n
Cc1cc(C(=O)Nc2cccc(C(=O)O)c2)oc1C	n	n	n	n	n	n
CC(=O)Nc1ccc(S(=O)(=O)N2CCN(S(=O)(=O)N3CCCCCC3)CC2)cc1	n	n	n	n	n	n
CCCOC(=O)c1ccc(Oc2c(-c3ccc(OC)cc3O)n[nH]c2C)cc1	n	n	n	n	1.6	25
COc1ccc(-c2cnc(SCC(=O)Nc3cc(C)on3)n2Cc2ccco2)cc1	x	n	80	n	n	n
CCC(C)NC(=O)CSc1nc2ccc(N3CCOCC3)cc2c(=O)n1CCc1ccccc1 (centres undefined)	x	n	n	n	37.8	n
O=C(N/N=C/c1ccc2c(c1)OCO2)C1COc2ccccc2O1 (centres undefined)	x	x	x	n	x	x
COC(=O)[C@H](CCSC)NC(=O)NCc1ccccc1F	x	n	x	n	n	n
O=C1C=C(Nc2ccc(Cl)cc2)CC(c2ccco2)C1 (centres undefined)	x	n	x	x	26	n
CCNC(=O)c1c(C)[nH]c(C(=O)OCC)c1C	n	n	n	n	n	n
Cc1c(NC(=O)Nc2ccc(Cl)c(Cl)c2)c(=O)n(-c2ccccc2)n1C	n	n	100.0	n	n	n
CCOC(=O)N/N=C\c1ccc([N+](=O)[O-])o1	x	n	x	100	n	n
O=c1[nH]c(SCc2nc3c(cnn3-c3ccccc3)c(=O)[nH]2)nc2ccccc12	x	x	x	n	x	x
O=C(CN1CCN(S(=O)(=O)c2ccc(Br)cc2)CC1)Nc1ccc(F)cc1	n	n	n	n	1.6	n
CCOC(=O)c1ccc(NC(=O)c2nn(C)cc2Br)cc1	n	n	n	n	n	n
CN(CC(=O)Nc1ccncc1)S(=O)(=O)c1ccc(Br)cc1	x	n	x	n	n	n
CCOC(=O)N1CCN(c2nc(N(c3ccccc3)c3ccccc3)nc(-n3ccnc3)n2)CC1	n	n	66.3	x	21.0	n
SMILES	Jurkat tox 60K	Fibroblast inh	Ecoli tolC	E coli WT exp	H69AR inhibit	HUVEC prolif 384
O=C(CN1CCC(NC(=O)c2ccco2)CC1)Nc1cccc2ccccc12	x	n	x	x	n	n
Cc1cc(N2CCC3(CC2)OCCO3)n2nc(C)c(-c3ccc(Cl)cc3)c2n1	x	n	n	x	37	n
Cc1cc(N2CCN(C)CC2)nc2ccc(NC(=O)c3ccc(Br)o3)cc12	x	43	n	n	4.2	8.2
C=CCc1c(C)nc(SCc2nc3ccccc3c(=O)[nH]2)[nH]c1=O	n	n	100	n	n	n
Cc1nc(SC2CC(=O)N(c3cc(Cl)cc(Cl)c3)C2=O)nc2c1CCCC2 (centres undefined)	x	n	x	n	n	n
CCCOC(=O)c1ccc(Oc2c(-c3ccc(O)cc3O)n[nH]c2C)cc1	n	n	100	n	n	n
CCOC(=O)c1sc(SCC(=O)Nc2ccc(N(C)C)cc2)nc1N	n	36.5	n	n	n	n
CCn1cc(CNC(=O)C2C3CCC(C3)C2C(=O)O)cn1 (centres undefined)	n	n	n	n	n	n
Cc1nc(NC2=NCN(CCN3CCOCC3)CN2)nc2c(C)cccc12	n	n	n	x	n	n
COc1ccccc1C(=O)N1CCN(c2cccc(C(F)(F)F)c2)CC1	82	n	n	n	15	n

From PubChem BioAssay
